From ChEMBL document CHEMBL2346604, “Synthesis of nordihydroguaiaretic acid derivatives and their bioactivities on S. pombe and K562 cell lines” (Eur J Med Chem, 2013)
In brackets after ≈: the same amount, converted by molar mass. Values belong to the molecule of their own block, whether it stands above or below them.

How the values were obtained:
[1] = system: K562; assay: Inhibition of growth metabolism of human K562 cells assessed as growth rate constant at 14 mg/L at 37 degC by TAM air microcalorimetry; format: functional
Outline: (§1)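 K562 cells in supplemented RPMI 1640 (10% FBS) seeded at 1×10⁶ cells/mL with compound at graded concentrations. Heat flow recorded in real time in an eight-channel isothermal microcalorimeter (TAM Air). Rate constant k derived from thermogenic growth curves. Inhibition ratio I = (k0 − kc)/k0 × 100% relative to untreated cells, and IC50 is the concentration at I = 50%. Mean ± S.D., n = 3.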

[2] = system: K562; assay: Inhibition of growth metabolism of human K562 cells assessed as growth rate constant at 4 mg/L at 37 degC by TAM air microcalorimetry; format: functional; outline: as §1
[3] = system: Schizosaccharomyces pombe; assay: Inhibition of growth metabolism of Schizosaccharomyces pombe ACCC 20047 assessed as growth rate constant at 40 mg/L at 32 degC by TAM air microcalorimetry; format: functional
Outline: (§2)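 Cells seeded at 1×10⁶ cells/mL with compound at a range of concentrations. Heat output recorded continuously in a TAM Air isothermal microcalorimeter. Growth rate constant k taken from power-time curves. I = (k0 − kc)/k0 × 100%, and IC50 is the concentration giving I = 50%. n = 3.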

[4] = system: Schizosaccharomyces pombe; assay: Inhibition of growth metabolism of Schizosaccharomyces pombe ACCC 20047 assessed as growth rate constant at 400 mg/L at 32 degC by TAM air microcalorimetry; format: functional; outline: as §2
[5] = system: K562; assay: Inhibitive ratio of growth metabolism of human K562 cells at 4 mg/L at 37 degC by TAM air microcalorimetry (reference value: 0%); format: functional; outline: as §1
[6] = system: Schizosaccharomyces pombe; assay: Inhibition of growth metabolism of Schizosaccharomyces pombe ACCC 20047 assessed as growth rate constant at 320 mg/L at 32 degC by TAM air microcalorimetry; format: functional; outline: as §2
[7] = system: Schizosaccharomyces pombe; assay: Inhibitive ratio of growth metabolism of Schizosaccharomyces pombe ACCC 20047 at 40 mg/L at 32 degC by TAM air microcalorimetry (reference value: 0%); format: functional; outline: as §2
[8] = system: K562; assay: Inhibitive ratio of growth metabolism of human K562 cells at 8 mg/L at 37 degC by TAM air microcalorimetry (reference value: 0%); format: functional; outline: as §1
[9] = system: K562; assay: Inhibition of growth metabolism of human K562 cells assessed as growth rate constant at 2 mg/L at 37 degC by TAM air microcalorimetry; format: functional; outline: as §1
[10] = system: Schizosaccharomyces pombe; assay: Inhibition of growth metabolism of Schizosaccharomyces pombe ACCC 20047 at 32 degC by TAM air microcalorimetry; format: functional, organism-based; outline: as §2
[11] = system: Schizosaccharomyces pombe; assay: Inhibition of growth metabolism of Schizosaccharomyces pombe ACCC 20047 assessed as growth rate constant at 80 mg/L at 32 degC by TAM air microcalorimetry; format: functional; outline: as §2
[12] = system: Schizosaccharomyces pombe; assay: Inhibition of growth metabolism of Schizosaccharomyces pombe ACCC 20047 assessed as growth rate constant at 240 mg/L at 32 degC by TAM air microcalorimetry; format: functional; outline: as §2
[13] = system: K562; assay: Inhibition of growth metabolism of human K562 cells at 37 degC by TAM air microcalorimetry; format: functional, cell-based; outline: as §1
[14] = system: K562; assay: Inhibition of growth metabolism of human K562 cells assessed as growth rate constant at 8 mg/L at 37 degC by TAM air microcalorimetry; format: functional; outline: as §1
[15] = system: K562; assay: Inhibitive ratio of growth metabolism of human K562 cells at 14 mg/L at 37 degC by TAM air microcalorimetry (reference value: 0%); format: functional; outline: as §1
[16] = system: Schizosaccharomyces pombe; assay: Inhibitive ratio of growth metabolism of Schizosaccharomyces pombe ACCC 20047 at 160 mg/L at 32 degC by TAM air microcalorimetry (reference value: 0%); format: functional; outline: as §2
[17] = system: K562; assay: Inhibitive ratio of growth metabolism of human K562 cells at 2 mg/L at 37 degC by TAM air microcalorimetry (reference value: 0%); format: functional; outline: as §1
[18] = system: K562; assay: Inhibition of growth metabolism of human K562 cells assessed as growth rate constant at 12 mg/L at 37 degC by TAM air microcalorimetry; format: functional; outline: as §1
[19] = system: K562; assay: Inhibitive ratio of growth metabolism of human K562 cells at 12 mg/L at 37 degC by TAM air microcalorimetry (reference value: 0%); format: functional; outline: as §1
[20] = system: Schizosaccharomyces pombe; assay: Inhibitive ratio of growth metabolism of Schizosaccharomyces pombe ACCC 20047 at 320 mg/L at 32 degC by TAM air microcalorimetry (reference value: 0%); format: functional; outline: as §2
[21] = system: Schizosaccharomyces pombe; assay: Inhibitive ratio of growth metabolism of Schizosaccharomyces pombe ACCC 20047 at 400 mg/L at 32 degC by TAM air microcalorimetry (reference value: 0%); format: functional; outline: as §2
[22] = system: Schizosaccharomyces pombe; assay: Inhibition of growth metabolism of Schizosaccharomyces pombe ACCC 20047 assessed as growth rate constant at 160 mg/L at 32 degC by TAM air microcalorimetry; format: functional; outline: as §2
[23] = system: Schizosaccharomyces pombe; assay: Inhibitive ratio of growth metabolism of Schizosaccharomyces pombe ACCC 20047 at 80 mg/L at 32 degC by TAM air microcalorimetry (reference value: 0%); format: functional; outline: as §2
[24] = system: Schizosaccharomyces pombe; assay: Inhibitive ratio of growth metabolism of Schizosaccharomyces pombe ACCC 20047 at 240 mg/L at 32 degC by TAM air microcalorimetry (reference value: 0%); format: functional; outline: as §2
[25] = system: Schizosaccharomyces pombe; assay: Inhibitive ratio of growth metabolism of Schizosaccharomyces pombe ACCC 20047 at 20 mg/L at 32 degC by TAM air microcalorimetry (reference value: 0%); format: functional; outline: as §2
[26] = system: K562; assay: Inhibitive ratio of growth metabolism of human K562 cells at 6 mg/L at 37 degC by TAM air microcalorimetry (reference value: 0%); format: functional; outline: as §1
[27] = system: Schizosaccharomyces pombe; assay: Inhibition of growth metabolism of Schizosaccharomyces pombe ACCC 20047 assessed as growth rate constant at 20 mg/L at 32 degC by TAM air microcalorimetry; format: functional; outline: as §2
[28] = system: K562; assay: Inhibition of growth metabolism of human K562 cells assessed as growth rate constant at 6 mg/L at 37 degC by TAM air microcalorimetry; format: functional; outline: as §1
[29] = system: K562; assay: Inhibition of growth metabolism of human K562 cells assessed as growth rate constant at 7 mg/L at 37 degC by TAM air microcalorimetry; format: functional; outline: as §1
[30] = system: K562; assay: Inhibitive ratio of growth metabolism of human K562 cells at 9 mg/L at 37 degC by TAM air microcalorimetry (reference value: 0%); format: functional; outline: as §1
[31] = system: K562; assay: Inhibition of growth metabolism of human K562 cells assessed as growth rate constant at 9 mg/L at 37 degC by TAM air microcalorimetry; format: functional; outline: as §1
[32] = system: K562; assay: Inhibitive ratio of growth metabolism of human K562 cells at 11 mg/L at 37 degC by TAM air microcalorimetry (reference value: 0%); format: functional; outline: as §1
[33] = system: K562; assay: Inhibition of growth metabolism of human K562 cells assessed as growth rate constant at 11 mg/L at 37 degC by TAM air microcalorimetry; format: functional; outline: as §1
[34] = system: K562; assay: Inhibitive ratio of growth metabolism of human K562 cells at 7 mg/L at 37 degC by TAM air microcalorimetry (reference value: 0%); format: functional; outline: as §1

- IC50 [13]: 11.2 µg/mL (≈ 30.5 µM)
Structure (SMILES): COc1ccc(-c2oc(-c3ccc(OC)c(OC)c3)c(C)c2C)cc1OC
- Activity [1]: 7.6784 ×10⁻⁵ /min
- Activity [2]: 4.3527 ×10⁻⁴ /min
- Activity [3]: 0.00429 min⁻¹
- Activity [4]: 0.00113 min⁻¹
- inhibition at 4 µg/mL [5]: -13.2%
- Activity [6]: 0.00273 min⁻¹
- inhibition at 40 µg/mL [7]: -1.66%
- inhibition at 8 µg/mL [8]: 19.8%
- Activity [9]: 3.9155 ×10⁻⁴ /min
- IC50 [10]: 350 µg/mL (≈ 950 µM)
- Activity [11]: 0.00431 min⁻¹
- Activity [12]: 0.00346 min⁻¹
- Activity [14]: 3.0855 ×10⁻⁴ /min
- inhibition at 14 µg/mL [15]: 80%
- inhibition at 160 µg/mL [16]: -1.9%
- inhibition at 2 µg/mL [17]: -1.79%
- Activity [18]: 1.65 ×10⁻⁴ /min
- inhibition at 12 µg/mL [19]: 57.1%
- inhibition at 320 µg/mL [20]: 35.3%
- inhibition at 400 µg/mL [21]: 73.2%
- Activity [22]: 0.0043 min⁻¹
- inhibition at 80 µg/mL [23]: -2.13%
- inhibition at 240 µg/mL [24]: 18%
- inhibition at 20 µg/mL [25]: -1.18%
- inhibition at 6 µg/mL [26]: 18.9%
- Activity [27]: 0.00427 min⁻¹
- Activity [28]: 3.1202 ×10⁻⁴ /min

- IC50 [13]: 8.57 µg/mL (≈ 22.2 µM)
Structure (SMILES): COc1ccc(C(=O)C(C)C(C)C(=O)c2ccc(OC)c(OC)c2)cc1OC (stereo unspecified)
- Activity [2]: 4.4893 ×10⁻⁴ /min
- Activity [3]: 0.00462 min⁻¹
- Activity [4]: 0.00075 min⁻¹
- inhibition at 4 µg/mL [5]: -13.9%
- Activity [29]: 3.6261 ×10⁻⁴ /min
- Activity [6]: 0.00163 min⁻¹
- inhibition at 40 µg/mL [7]: -4.05%
- inhibition at 8 µg/mL [8]: 42%
- inhibition at 9 µg/mL [30]: 55.8%
- IC50 [10]: 290 µg/mL (≈ 750 µM)
- Activity [11]: 0.0046 min⁻¹
- Activity [12]: 0.00341 min⁻¹
- Activity [14]: 2.2866 ×10⁻⁴ /min
- Activity [31]: 1.7435 ×10⁻⁴ /min
- inhibition at 160 µg/mL [16]: 5.18%
- inhibition at 320 µg/mL [20]: 63.3%
- inhibition at 400 µg/mL [21]: 83%
- inhibition at 11 µg/mL [32]: 57.3%
- Activity [22]: 0.00421 min⁻¹
- inhibition at 80 µg/mL [23]: -3.6%
- Activity [33]: 1.681 ×10⁻⁴ /min
- inhibition at 240 µg/mL [24]: 23.2%
- inhibition at 20 µg/mL [25]: -7.88%
- inhibition at 6 µg/mL [26]: -0.78%
- Activity [27]: 0.00479 min⁻¹
- inhibition at 7 µg/mL [34]: 7.96%
- Activity [28]: 3.9703 ×10⁻⁴ /min
